Bioassay records from PubChem.
A selection: hits, their analogues and other compounds. The true share with any hit is near 4.3%.
STAT1 activator: increases IFN-gamma driven STAT1 reporter signal | NIH 3T3 STAT1-luciferase reporter, luminescence; 100% = IFN-gamma alone, no compound | AID 932 | activation (% of control), % at 5.5 µM | 200,000 tested, 2.6% active;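 active = activation above the screen-wide mean activation plus 3 SD, cut at about 130% in these data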;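 also: raw ratio to IFN-gamma control signal so 100% means no change and 0% no light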
APP 5'UTR act: activates APP 5'UTR luciferase reporter | SH-SY5Y APP 5'UTR luciferase reporter, luminescence; zero percent = DMSO vehicle wells | 190,000 tested, 1% active | activation, % at 2 µM;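 active = activation above a set limit, based on mean plus 3 SD of controls, cut at about 140% in these data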
NF-kB neuron act: raises NF-kB expression in human neuronal cells; NF-kB reporter expression; stronger effect = higher value; AID 1239; 190,000 tested, 1.6% active; fold change at 12.5 µM; in the data active = fold change above about 3.3
FLuc act counter: firefly luciferase counter-screen for stimulation assays. AID 1027. ATPlite luciferase biochemical, luminescence, 10 min; 0 = ATP-free wells, 1 = DMSO control. 200,000 tested, under 10 active. activation factor at 10 µM;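 active = luciferase activation factor, scaled between plate controls, of at least 2 with compound at 10 µM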
Target sequence (P08659 whole entry, looked up): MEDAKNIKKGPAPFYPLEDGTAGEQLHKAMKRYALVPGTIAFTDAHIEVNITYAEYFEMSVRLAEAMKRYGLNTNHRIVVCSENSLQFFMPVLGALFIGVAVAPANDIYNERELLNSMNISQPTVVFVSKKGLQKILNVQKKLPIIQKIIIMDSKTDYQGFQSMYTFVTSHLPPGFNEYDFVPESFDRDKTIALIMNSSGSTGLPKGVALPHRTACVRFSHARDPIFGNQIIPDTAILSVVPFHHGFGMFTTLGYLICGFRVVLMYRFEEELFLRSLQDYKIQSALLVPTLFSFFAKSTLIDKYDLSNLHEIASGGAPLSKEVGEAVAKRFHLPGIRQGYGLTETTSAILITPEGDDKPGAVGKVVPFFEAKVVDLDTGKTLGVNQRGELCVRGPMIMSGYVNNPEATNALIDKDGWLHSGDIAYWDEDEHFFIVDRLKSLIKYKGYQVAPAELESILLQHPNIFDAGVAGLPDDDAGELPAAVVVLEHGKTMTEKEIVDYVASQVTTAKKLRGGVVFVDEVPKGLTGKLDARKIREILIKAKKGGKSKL
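Assay system – cell-free luciferase reagent · Medium – PBS-based ATP solution · Dosing – test compounds dosed from 2 mM stocks in 100% DMSO · Timing – 10 min, room temperature · Technique – light output (luminescence) · Measure – luminescence gain marking luciferase activators · Controls – No-ATP low control, compound-free enzyme-plus-ATP high control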
sdo1 growth: sdo1-depleted yeast growth rescue. S. cerevisiae sdo1-depleted JHY4D growth rescue, OD600 30 h; stronger effect = higher value; pdr5 snq2 efflux-pump mutant strain. z-score at 10 µM. 140,000 tested, 0.21% active;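 active = z-score above 3 at both the 24 hr and the 30 hr optical density reads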;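 also: z-score against mean and SD of all compound wells on the same plate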
FLuc inh counter: Photinus pyralis luciferase inhibition counter-screen; AID 1006; ATPLite firefly luciferase biochemical luminescence, 10 min; 200,000 tested, 1.5% active; P08659; inhibition, % at 10 µM;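 active = inhibition above about 50% when tested at 10 µM, limit read from the data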
Starred values were filed as active, the others as inactive.

O=C(Nc1ccc(-c2noc(CCc3ccccc3)n2)cc1)c1ccco1 was read as STAT1 activator 136*, APP 5'UTR act 173*, NF-kB neuron act 3.9*, FLuc act counter 0.6, sdo1 growth -1.6 and FLuc inh counter 40.
For CC(=O)c1ccc(N2Cc3ccccc3C2=NC(=O)c2cccs2)cc1 the results were STAT1 activator 135*, APP 5'UTR act 86, NF-kB neuron act 3, FLuc act counter 0.9, sdo1 growth 0.28 and FLuc inh counter 11.
Screening O=C(Nc1ccc(Cl)cc1)N1CCc2ccccc2C1 returned STAT1 activator 139*, APP 5'UTR act 44, NF-kB neuron act 2.9, FLuc act counter 0.9 and FLuc inh counter 12.
`Cc1nn(-c2ccccc2)c(N)c1-c1ccccc1` gave STAT1 activator 113, APP 5'UTR act 7, NF-kB neuron act 2.6, FLuc act counter 0.3 and FLuc inh counter 73*.
For CC12CC(c3ccccc3O1)C(C(=O)NCc1ccccc1)C(=O)N2 (stereo unspecified) the results were STAT1 activator 105, APP 5'UTR act -10, NF-kB neuron act 1, FLuc act counter 1, sdo1 growth 1.3 and FLuc inh counter -2.
Screening CCc1ccc(C(=O)NC(=S)Nc2ccc3c(c2)OCCO3)cc1 returned STAT1 activator 146*, APP 5'UTR act 136*, NF-kB neuron act 5.4*, FLuc act counter 1, sdo1 growth -1.2 and FLuc inh counter 4.
Brc1ccccc1-c1nnc(SCc2nc3ccccc3s2)o1 was read as STAT1 activator 136*, APP 5'UTR act 81, NF-kB neuron act 1.2, FLuc act counter 0.8, sdo1 growth -1.4 and FLuc inh counter 19.
O=c1c2c(nc3cc(-c4ccccc4)[nH]n13)CCC2 was read as STAT1 activator 135*, APP 5'UTR act 103, NF-kB neuron act 3.7*, FLuc act counter 0.4, sdo1 growth 0.71 and FLuc inh counter 61*.
Screening CCCCOc1ncnc2c1[nH]c1ccc(OCC)cc12 returned STAT1 activator 100, APP 5'UTR act 0, NF-kB neuron act 1.5, FLuc act counter 1, sdo1 growth 0.13 and FLuc inh counter 2.
`C=CCn1c(=N)n(CC(=O)c2ccc(Br)s2)c2ccccc21` gave STAT1 activator 93, APP 5'UTR act -13, NF-kB neuron act 0.89, FLuc act counter 1, sdo1 growth 1.2 and FLuc inh counter -3.
Screening CC(=O)N1N=C(c2ccc(C)cc2)OC1c1ccc(C)cc1 (stereo unspecified) returned STAT1 activator 122, APP 5'UTR act 29, NF-kB neuron act 1.8, FLuc act counter 1, sdo1 growth -1.5 and FLuc inh counter -4.
Screening CN(C)N1C(=O)CC(N2CCCCC2)C1=O (stereo unspecified) returned STAT1 activator 99, APP 5'UTR act 0, NF-kB neuron act 0.94, FLuc act counter 1.1 and FLuc inh counter -11.
Screening COc1cccc(NC(=O)c2ccc(NC(=O)C(C)(C)C)cc2)c1 returned STAT1 activator 136*, APP 5'UTR act 94, NF-kB neuron act 2.1, FLuc act counter 0.6, sdo1 growth 0.84 and FLuc inh counter 41.
`Cc1ccc(C)c(C(=O)O/N=C(\N)c2ccc(Br)cc2)c1` gave STAT1 activator 92, APP 5'UTR act 10, NF-kB neuron act 1.9, FLuc act counter 1, sdo1 growth -1.4 and FLuc inh counter 3.
`CN(C)c1cccc(C(=O)N/N=C/c2ccsc2)c1` gave STAT1 activator 125, APP 5'UTR act 37, NF-kB neuron act 1, FLuc act counter 0.1, sdo1 growth 0.15 and FLuc inh counter 90*.
Screening COc1cccc(CN(Cc2cccnc2)S(=O)(=O)c2ccc(-n3cnnn3)c(C)c2)c1OC returned STAT1 activator 96, APP 5'UTR act 4, NF-kB neuron act 0.7, FLuc act counter 1.1, sdo1 growth 0.05 and FLuc inh counter -6.
`CCCC(=O)N1CCN(c2ccc(NC(=O)c3ccc([N+](=O)[O-])o3)cc2Cl)CC1` gave STAT1 activator 124, APP 5'UTR act -98, FLuc act counter 1 and FLuc inh counter -4.
`O=C(Oc1ccccc1)c1ccc(NC(=O)c2ccco2)cc1` gave STAT1 activator 136*, APP 5'UTR act 2, NF-kB neuron act 1.4, FLuc act counter 0.9, sdo1 growth -0.52 and FLuc inh counter 11.
